{
  "source": "ChEMBL document CHEMBL1649158",
  "about": "“Emergence of plasmid-mediated quinolone resistance among non-Typhi Salmonella enterica isolates from humans in the United States” (2009)",
  "key": {"[1]": {"test": "Antimicrobial activity against multidrug-resistant Salmonella enterica serotype Corvallis isolate AM20376 expressing qnrS1 gene by broth microdilution method"}, "[2]": {"test": "Antimicrobial activity against trimethoprim-sulfamethoxazole-resistant Salmonella enterica serotype Montevideo isolate AM19383 expressing qnrS1 gene by broth microdilution method"}, "Salmonella enterica [3]": {"system": "Salmonella enterica", "test": "Antimicrobial activity against Salmonella enterica serotype telelkebir isolate AM21420 expressing qnrB5 gene by broth microdilution method", "assay_type": "functional", "method_in_brief": "(§1)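 MICs for 14 to 17 antimicrobial agents were measured by commercial broth microdilution panels. Isolates were screened for aac(6′)-Ib by SYBR green real-time PCR: 0.4 μM each primer, 35 cycles (95°C 20 s, 55°C 30 s, 72°C 30 s), then a 70–90°C melt curve.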"}, "Salmonella typhimurium [4]": {"system": "Salmonella typhimurium", "test": "Antimicrobial activity against multidrug-resistant Salmonella enterica serotype Typhimurium var. O:5 isolate AM25008 expressing aac(6')-Ib-cr gene by broth microdilution method"}, "[5]": {"test": "Antimicrobial activity against multidrug-resistant Salmonella enterica serotype Corvallis isolate AM25736 expressing qnrS1 gene by broth microdilution method"}, "[6]": {"test": "Antimicrobial activity against Salmonella enterica serotype Corvallis isolate AM25927 expressing qnrS1 gene by broth microdilution method"}, "Salmonella enteritidis": {"system": "Salmonella enteritidis", "test": "Antimicrobial activity against ampicillin- and streptomycin-resistant Salmonella enterica serotype Enteritidis isolate AM25798 expressing qnrS1 gene by broth microdilution method"}, "[7]": {"test": "Antimicrobial activity against tetracycline-resistant Salmonella enterica serotype Saintpaul isolate AM30594 expressing qnrS1 gene by broth microdilution method"}, "[8]": {"test": "Antimicrobial activity against tetracycline- and trimethoprim-sulfamethoxazole-resistant Salmonella enterica serotype Saintpaul isolate AM26790 expressing qnrS1 gene by broth microdilution method"}, "Salmonella typhimurium [9]": {"system": "Salmonella typhimurium", "test": "Antimicrobial activity against multidrug-resistant Salmonella enterica serotype Typhimurium isolate AM27315 expressing qnrS1 gene by broth microdilution method"}, "Salmonella typhimurium [10]": {"system": "Salmonella typhimurium", "test": "Antimicrobial activity against multidrug-resistant Salmonella enterica serotype Typhimurium isolate AM27549 expressing qnrS1 gene by broth microdilution method"}, "Salmonella typhimurium [11]": {"system": "Salmonella typhimurium", "test": "Antimicrobial activity against Salmonella enterica serotype Typhimurium isolate AM29365 expressing qnrS1 gene by broth microdilution method"}, "Salmonella typhimurium [12]": {"system": "Salmonella typhimurium", "test": "Antimicrobial activity against Salmonella enterica serotype Typhimurium isolate AM29869 expressing qnrS1 gene by broth microdilution method"}, "Salmonella enterica [13]": {"system": "Salmonella enterica", "test": "Antimicrobial activity against nalidixic acid-resistant Salmonella enterica serotype Kiambu isolate AM27031 expressing qnrB5 gene by broth microdilution method", "assay_type": "functional", "method_in_brief": "as §1"}, "Salmonella enterica [14]": {"system": "Salmonella enterica", "test": "Antimicrobial activity against Salmonella enterica serotype Aqua isolate AM26209 expressing qnrB5 gene by broth microdilution method", "assay_type": "functional", "method_in_brief": "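Broth microdilution panel of 14 to 17 antimicrobial agents against human clinical non-Typhi Salmonella isolates, read as MIC. The study enrolled isolates with decreased ciprofloxacin susceptibility (≥0.25 mg/liter). qnr genes were detected by previously described methods. 2006 data are preliminary.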"}, "Salmonella typhimurium [15]": {"system": "Salmonella typhimurium", "test": "Antimicrobial activity against multidrug-resistant Salmonella enterica serotype Typhimurium isolate AM27125 expressing qnrB5 gene by broth microdilution method"}, "Salmonella enterica [16]": {"system": "Salmonella enterica", "test": "Antimicrobial activity against multidrug-resistant Salmonella enterica serotype Cubana isolate AM28764 expressing qnrB2 gene by broth microdilution method", "assay_type": "functional", "method_in_brief": "as §1"}, "[17]": {"test": "Antimicrobial activity against multidrug-resistant Salmonella enterica serotype Montevideo isolate AM28704 expressing qnrA1 gene by broth microdilution method"}},
  "data": [
    {"smiles": "O=C(O)c1cn(C2CC2)c2cc(N3CCNCC3)c(F)cc2c1=O", "note": "[CIPROFLOXACIN]", "values": [
      {"measurement": "MIC", "setting": "[1]", "result": 0.5, "unit": "µg/mL"},
      {"measurement": "MIC", "setting": "[2]", "result": 0.5, "unit": "µg/mL"},
      {"measurement": "MIC", "setting": "Salmonella enterica [3]", "result": 0.5, "unit": "µg/mL"},
      {"measurement": "MIC", "setting": "Salmonella typhimurium [4]", "result": 1, "unit": "µg/mL"},
      {"measurement": "MIC", "setting": "[5]", "result": 0.25, "unit": "µg/mL"},
      {"measurement": "MIC", "setting": "[6]", "result": 0.25, "unit": "µg/mL"},
      {"measurement": "MIC", "setting": "Salmonella enteritidis", "result": 0.5, "unit": "µg/mL"},
      {"measurement": "MIC", "setting": "[7]", "result": 0.5, "unit": "µg/mL"},
      {"measurement": "MIC", "setting": "[8]", "result": 0.5, "unit": "µg/mL"},
      {"measurement": "MIC", "setting": "Salmonella typhimurium [9]", "result": 0.5, "unit": "µg/mL"},
      {"measurement": "MIC", "setting": "Salmonella typhimurium [10]", "result": 0.5, "unit": "µg/mL"},
      {"measurement": "MIC", "setting": "Salmonella typhimurium [11]", "result": 0.5, "unit": "µg/mL"},
      {"measurement": "MIC", "setting": "Salmonella typhimurium [12]", "result": 0.5, "unit": "µg/mL"},
      {"measurement": "MIC", "setting": "Salmonella enterica [13]", "result": 0.5, "unit": "µg/mL"},
      {"measurement": "MIC", "setting": "Salmonella enterica [14]", "result": 0.25, "unit": "µg/mL"},
      {"measurement": "MIC", "setting": "Salmonella typhimurium [15]", "result": 0.5, "unit": "µg/mL"},
      {"measurement": "MIC", "setting": "Salmonella enterica [16]", "result": 0.5, "unit": "µg/mL"},
      {"measurement": "MIC", "setting": "[17]", "result": 0.25, "unit": "µg/mL"}
    ]}
  ]
}
